Measured values from different studies.
Compare with care: the assays were run in different laboratories.
RET M918T: Proto-oncogene tyrosine-protein kinase receptor Ret (RET, Homo sapiens, UniProt P07949, M918T)
RET: Proto-oncogene tyrosine-protein kinase receptor Ret (RET, Homo sapiens, UniProt P07949)
RET V804L: Proto-oncogene tyrosine-protein kinase receptor Ret (RET, Homo sapiens, UniProt P07949, V804L)
RET V804M: Proto-oncogene tyrosine-protein kinase receptor Ret (RET, Homo sapiens, UniProt P07949, V804M)

Compound | target | read-out | technique | concentration | remaining binding [%]
COc1cnc(Nc2cccc(S(N)(=O)=O)c2)nc1N1CCN(c2ccccc2)CC1 | RET M918T | binding | competition with immobilised ligand | 1 µM | 49
c1ccc(N2CCN(Cc3nc4ccccc4[nH]3)CC2)nc1 | RET | cell-free assay | competition with immobilised ligand | 1 µM | 100
C=CC(=O)N1CCC(C(=O)NCC(=O)N2CCN(c3nc(-c4cnc(N)nc4C(F)F)nc(N4CCOCC4)n3)CC2)CC1 | RET | binding | competition with immobilised ligand | 1 µM | 94
CNC(=O)[C@@H]1CC[C@@H](n2c(-c3ccc4cnccc4c3)nc3ccc(C(=O)NCc4cccc(C(N)=O)c4)cc32)C1 | RET V804L | binding | competition with immobilised ligand | 1 µM | 94
Nc1ncc2c(n1)-c1c([nH]c3ccc(C#CC4CC4)cc13)CCCC2 | RET | binding | competition with immobilised ligand | 1 µM | 91
N[C@@H]1CCN(c2nccc(-c3cnn4ncccc34)n2)C1 | RET M918T | binding | – | 1 µM | 94
O=C(NCCCN1CCOCC1)c1ccc(Nc2ncc(Cl)c(-c3ccc(Cl)s3)n2)cc1 | RET M918T | binding | competition with immobilised ligand | 1 µM | 15
C[C@@H]1CN(c2ccc3ncc(-c4ccc5[nH]nc(C6CC6)c5c4)n3n2)C[C@H](C)O1 | RET | binding | competition with immobilised ligand | 50 nM | 88
CN(C)c1nccc(-c2cnn3ncccc23)n1 | RET M918T | binding | – | 1 µM | 97
Cc1nc(Cc2cccc(C(F)(F)F)c2)sc1-c1ccc(C(N)=O)nc1 | RET V804L | cell-free assay | competition with immobilised ligand | 1 µM | 86
CN1CCN(c2ccc(Nc3nccc(-c4cccc([N+](=O)[O-])c4)n3)cc2C(F)(F)F)CC1 | RET V804L | binding | – | 10 µM | 41
CCOCCn1cc(C(=O)Nc2ccc(-n3nc(-c4cccnc4)cc3C(F)(F)F)cn2)ccc1=O | RET | cell-free assay | competition with immobilised ligand | 1 µM | 83
Cc1cnc(Nc2ccc(C(=O)N3CCC(N4CCCC4)CC3)cc2)nc1-c1cc2ccccc2s1 | RET | binding | competition with immobilised ligand | 1 µM | 12
COc1cc(-c2cn(C3CCc4ccccc4N(CC(F)(F)F)C3=O)nn2)ccc1-n1ccc(C)n1 (stereo not drawn) | RET V804M | cell-free assay | competition with immobilised ligand | 1 µM | 100
Cc1cnn2ncc(-c3ccnc(N(C)C)n3)c2c1 | RET V804M | binding | – | 1 µM | 100
CS(=O)(=O)NCC[C@H](NC(=O)c1cncc2c1cnn2-c1ccc(F)cc1)c1ccnc(S(C)(=O)=O)c1 | RET | cell-free assay | competition with immobilised ligand | 1 µM | 91
CC1CCCN1c1nccc(-c2cnn3ncccc23)n1 (stereo not drawn) | RET M918T | binding | – | 1 µM | 89
Cc1cc(-n2nc(Cc3cc(F)cc(C(F)(F)F)c3)nc2C)ccc1C(N)=O | RET | cell-free assay | competition with immobilised ligand | 1 µM | 96
COc1ccnn2ncc(-c3ccnc(N(C)C)n3)c12 | RET V804M | binding | – | 1 µM | 100
COc1cccc(CNC(=O)c2nc3scc(COCc4ccc(C(=O)O)cc4)c3c(=O)[nH]2)c1 | RET V804M | cell-free assay | competition with immobilised ligand | 1 µM | 95.3
CN(CCCC(F)(F)F)c1nccc(-c2cnn3ncccc23)n1 | RET V804L | binding | – | 1 µM | 100
O=C(Nc1c[nH]nc1C(=O)NC1CCNCC1)c1cc(F)cc(F)c1 | RET | binding | competition with immobilised ligand | 1 µM | 100
O=C(c1ccc(Nc2ncc(Cl)c(-c3ccc(Cl)s3)n2)cc1)N1CCC(N2CCCC2)CC1 | RET | binding | competition with immobilised ligand | 1 µM | 15
C[C@@H]1CCN(c2nccc(-c3cnn4ncccc34)n2)C1 | RET V804M | binding | – | 1 µM | 88
